Results from article PMC2949545 (Environment international, 2010).
Several values for one entry are separate records, joined by “and”; a condition that tells them apart may be missing. Equal entries are not always repeated. Where two headings read alike, the source gives them in different places.

Legend:
[1] = tested on: LacI; details: ref Lehmann et al. 2007, cited from earlier work
[2] = Body weight gain during the study period; type: in vivo, F344 BigBlue rats; details: for reduction of weight gain during the treatment period: versus control
[3] = ref Li et al. 1997; cited from earlier work
[4] = tested on: LacI gene; test: LacI gene sequencing, type of mutations; type: in vivo, F344 BigBlue rats; details: female liver
[5] = tested on: LacI gene; test: BigBlue lacI mutant and mutation frequency analysis, female liver; type: in vivo, F344 BigBlue rats
Summary of the method: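 Female F344 BigBlue rats (lacI transgene), 4/group, got i.p. test compound, positive control or corn oil (5 ml/kg) weekly on PND 37, 44, 51, 58 and were killed on PND75. Genomic DNA from 50 mg central liver was lambda-packaged, infected into E. coli and plated in X-gal top agar overnight. Blue plaques were counted, with >100,000 pfu/animal. Mutant frequency = blue plaques/pfu, per 10^6 ± SE.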

[6] = tested on: F344 BigBlue rats; test: Organ weights normalized to body weight; type: in vivo
Summary of the method: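 Rats of both genders, 4/group, were given 4 weekly i.p. doses in corn oil and killed on PND75 by CO2 then cervical dislocation. Liver and other organs were excised and weighed, and weights were expressed as g per 100 g body weight. ANOVA used treatment, gender and their interaction.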

[7] = tested on: F344 BigBlue rats; details: Male; animal 1 – 4; previously reported; ref Lehmann et al. 2007; Maddox et al. 2008; cited from earlier work
[8] = tested on: F344 BigBlue rats; test: Histological analysis of spleen, lung and liver; type: in vivo; details: animal 1 – 4
Summary of the method: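 In both genders, frozen tissue sampled at PND75 sacrifice (4 weekly i.p. doses, 4 rats/group) was cut into four-micron sections. Sections were stained with hematoxylin/eosin and examined by light microscopy for histological anomalies in each animal.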

[9] = tested on: liver mRNA; test: Gene expression analysis of female liver RNA; type: in vivo, F344 BigBlue rats

Q: Which “frameshift mutations, % of mutations” value ([1]; male livers, control 19%) does the source give for `Cc1ccc2cc3c(ccc4ccccc43)c3c2c1CC3` [3-MC, 3-Methylcholanthrene, reference compound] here?
A: The value was 27%.

Q: What about the “increase in mutation frequency” value ([1]; male rodents, liver) of the same compound?
A: The value was “about 5 fold”.

Q: And the “Weight Gain (average ± StDev)” value ([2]; Female, control 80.7 ± 7.42)?
A: Its value is 61.8 ± 7.78 ^# gram.

Q: What about the “Weight Gain (average ± StDev)” value ([2]; Male, control 159.7 ± 7.63) of the same compound?
A: The value was 90.4 ± 25.6 gram.

Q: What about the “reduction of weight gain during the treatment period” value ([2]; females) of the same compound?
A: Its value is 23%.

Q: And the “reduction of weight gain during the treatment period” value ([2]; males)?
A: The value was 43%.

Q: What about the “persistence in the liver” value [3] of the same compound?
A: Its value is 2 weeks.

Q: And the “Deletions, % of total” value [4]?
A: The value was 18%.

Q: What about the “Insertions, % of total” value [4] of the same compound?
A: Its value is 14%.

Q: What about the “Total Mutations” value [4] of the same compound?
A: Its value is 28.

Q: And the “Transitions, % of total” value [4]?
A: Its value is 32%.

Q: And the “Transversions, % of total” value [4]?
A: The value was 36%.

Q: What about the “frameshift mutations (deletions and insertions) observed, number” value ([4]; expected 5 from solvent control proportions) of the same compound?
A: The value was 9.

Q: And the “Deletions, distinct mutations” value ([4]; number)?
A: The value was 5.

Q: And the “Insertions, distinct mutations” value ([4]; number)?
A: Its value is 4.

Q: And the “Transitions, distinct mutations” value ([4]; number)?
A: The value was 9.

Q: What about the “Transversions, distinct mutations” value ([4]; number) of the same compound?
A: Its value is 10.

Q: What about the “frameshift mutations (deletions and insertions), % of all mutations” value ([4]; solvent controls 18%) of the same compound?
A: The value was 32%.

Q: What about the “significance of the increase in mutation frequency compared to control” value [5] of the same compound?
A: Its value is “failed marginally to reach statistical significance”.

Q: And the “Mutants per 10^6 plaques (mutant frequency)” value ([5]; 4 weekly i.p. injections, sacrifice PND75)?
A: Its value is 48.4 per 10^6 plaques.

Q: What about the “Mutation Frequency (MF) ± SE (corrected)” value ([5]; after sequencing) of the same compound?
A: The value was 43.5 per 10^6 pfu and 43.5 ± 14.8 per 10^6 pfu.

Q: And the “Number of Mutations (corrected)” value ([5]; after sequencing, duplicates and non-mutants excluded)?
A: Its value is 28.

Q: And the “increase in liver mass compared to corn oil controls” value ([6]; female rats)?
A: The value was “over 30%”.

Q: What about the “increase in lung mass compared to corn oil controls” value ([6]; female rats) of the same compound?
A: The value was “over 30%”.

Q: What about the “increase in spleen mass compared to corn oil controls” value ([6]; female rats) of the same compound?
A: Its value is “over 30%”.

Q: What about the “liver weight relative to body weight compared to corn oil treated rats” value ([6]; female rats) of the same compound?
A: Its value is “nearly doubled in weight per grams of body weight”.

Q: And the relative lung weight ([6]; female rats)?
A: Its relative lung weight is “more than doubling of the relative lung weight”.

Q: And the “spleen, thymus and adrenal gland weights relative to controls” value ([6]; females)?
A: Its value is “increased spleen weights and decreased the thymus and adrenal gland weights”.

Q: And the “Organ Pathology, LIVER” value [7]?
A: Its value is “centrilobular necrosis, in some cases severe, was the dominat finding”.

Q: And the “Organ Pathology, LUNG” value [7]?
A: Its value is 1: No abnormality 2 + 3: Focal perivascular lymphocytes. 4: Focal perivascular lymphocytes with increased intra-alveolar macrophages.

Q: And the “Organ Pathology, LIVER” value ([8]; Female)?
A: The value was “only scattered foci of necrosis, prominent Kupffer cells and focal perilobular lymphocytes in two of the four animals”.

Q: What about the “Organ Pathology, LUNG” value ([8]; Female) of the same compound?
A: The value was 1: Bronchopneumonia with what looks like early ARDS. Pulmonary edema 2: Bronchopneumonia with what looks like early ARDS more so than #1. Pulmonary edema. 3: Focal acute inflammation with increased intra-alveolar macrophages 4: No abnormality.

Q: And the “Organ Pathology, SPLEEN” value ([8]; Female)?
A: Its value is “No abnormality”.

Q: And the “Organ Pathology, SPLEEN” value ([8]; Male)?
A: Its value is “No abnormality”.

Q: And the “number of unique genes significantly changed” value ([9]; p < 0.0001 and fold change > 5 versus corn oil control, pooled RNA)?
A: The value was “Seventyfive”.

Q: What about the “calca (calcitonin/calcitonin-related polypeptide a) expression” value ([9]; versus corn oil control) of the same compound?
A: Its value is “up regulated”.

Q: What about the “csda (cold shock domain protein A) expression” value ([9]; versus corn oil control) of the same compound?
A: Its value is “up regulated”.

Q: And the “trib3 (tribbles homolog 3) expression” value ([9]; versus corn oil control)?
A: Its value is “up regulated”.

Q: And the “CYP1A2 gene expression increase” value ([9]; versus corn oil control, up)?
A: The value was 58 fold.

Q: And the “UGT1A2 gene expression increase” value ([9]; versus corn oil control, up)?
A: Its value is 13 fold.

Q: What about the “akr7a3 (aldo-keto reductases 7a3) expression change” value ([9]; versus corn oil control, up) of the same compound?
A: Its value is 16 fold.

Q: And the “bcl10 (B-cell CLL/lymphoma 10) expression change” value ([9]; versus corn oil control, up)?
A: Its value is 16.3 fold.

Q: What about the “ephx1 (epoxide hydrolase 1) expression change” value ([9]; versus corn oil control, up) of the same compound?
A: Its value is 9.9 fold.

Q: What about the “gdnf (glial cell derived neurotrophic factor) expression change” value ([9]; versus corn oil control, up) of the same compound?
A: Its value is 6.0 fold.

Q: And the “glrx1 (glutaredoxin 1) expression change” value ([9]; versus corn oil control, up)?
A: Its value is 10.2 fold.

Q: What about the “hmox1 (heme oxygenase 1) expression change” value ([9]; versus corn oil control, up) of the same compound?
A: The value was 16.3 fold.

Q: And the “mgst2 (microsomal glutathione S-transferase 2) expression change” value ([9]; versus corn oil control, up)?
A: Its value is 7.9 fold.

Q: And the “ptgs1 (prostaglandin-endoperoxide synthase 1) expression change” value ([9]; versus corn oil control, up)?
A: The value was 27.8 fold.

Q: And the smarcb1 expression change ([9]; versus corn oil control, up)?
A: The smarcb1 expression change was 8.5 fold.
